Experiment [1] concerns the target Kappa-type opioid receptor (Cavia porcellus) (UniProt P41144). The experiment can be described thus: Percent displacement of [3H]EKC from Opioid receptor kappa 1 at 100 nM conc. of compound.
In experiment [2] the target is Mu-type opioid receptor (Rattus norvegicus) (UniProt P33535). Nature of the experiment: Binding affinity to Opioid receptor mu 1 in rat brain using [3H]NAL as radioligand. The class given is tissue-based. The procedure, abridged:
(§1)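 μ sites labelled with [3H]naloxone in rat brain homogenates. The assay details are given in an earlier report.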

Experiment [3] shares this target. Nature of the experiment: Percent displacement of [3H]NAL from Opioid receptor mu 1 at 1000 nM conc. of compound. A general note: Loss of bound radioactivity is the signal in a displacement assay; it reports binding, not function.
The target of experiment [4] is Kappa-type opioid receptor (Cavia porcellus) (UniProt P41144). The experiment can be described thus: Percent displacement of [3H]EKC from Opioid receptor kappa 1 at 1000 nM conc. of compound.
Sequence of Kappa-type opioid receptor (Cavia porcellus) (P41144 whole entry): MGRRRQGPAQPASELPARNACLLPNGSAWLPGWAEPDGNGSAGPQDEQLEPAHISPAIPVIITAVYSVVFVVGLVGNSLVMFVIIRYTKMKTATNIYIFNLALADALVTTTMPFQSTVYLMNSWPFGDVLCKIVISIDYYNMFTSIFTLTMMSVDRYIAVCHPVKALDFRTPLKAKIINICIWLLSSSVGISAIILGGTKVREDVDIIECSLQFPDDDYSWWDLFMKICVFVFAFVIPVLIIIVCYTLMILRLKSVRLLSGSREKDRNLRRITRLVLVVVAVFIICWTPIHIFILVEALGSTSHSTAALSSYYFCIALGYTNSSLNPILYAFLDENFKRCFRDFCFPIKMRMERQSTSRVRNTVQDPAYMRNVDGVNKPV
A further experiment relates to Rattus norvegicus. Nature of the experiment: Dose (sc) required for a 2-s increase in reaction time in rat tail heat analgesia test. It is filed as functional.
Another experiment relates to Mus musculus. The experiment can be described thus: Dose (sc) required for 50% reduction in frequency of writhing in mouse writhing analgesia test. It is filed as functional.
Experiment [5] addresses Kappa-type opioid receptor (Cavia porcellus) (UniProt P41144). The experiment can be described thus: Percent displacement of [3H]EKC from Opioid receptor kappa 1 in guinea pig cortex at 100 nM conc. of compound.
The target of experiment [6] is Mu-type opioid receptor (Rattus norvegicus) (UniProt P33535). The experiment can be described thus: Binding affinity to mu opioid receptor in rat brain using [3H]NAL as radioligand. It is filed as tissue-based. Summed up:
as §1

The target is the same in experiment [7]. The experiment can be described thus: Percent displacement of [3H]-NAL from Opioid receptor mu 1 in rat brain at 1000 nM conc. of compound. The class given is tissue-based.
Experiment [8] addresses Kappa-type opioid receptor (Cavia porcellus) (UniProt P41144). The experiment can be described thus: Percent displacement of [3H]EKC from Opioid receptor kappa 1 in guinea pig cortex at 1000 nM conc. of compound.
In experiment [9] the target is Kappa-type opioid receptor (Cavia porcellus, UniProt P41144). Nature of the experiment: Binding affinity to Opioid receptor kappa 1 in guinea pig cortex using [3H]EKC as radioligand.
Sequence of Kappa-type opioid receptor (P41144 whole entry): as above
The next experiment deals with Mu-type opioid receptor (Rattus norvegicus, UniProt P33535). Nature of the experiment: Binding affinity to Opioid receptor mu 1 in rat brain using [3H]-NAL as radioligand. The class given is tissue-based. Summed up: as §1
Sequence of Mu-type opioid receptor (P33535 whole entry): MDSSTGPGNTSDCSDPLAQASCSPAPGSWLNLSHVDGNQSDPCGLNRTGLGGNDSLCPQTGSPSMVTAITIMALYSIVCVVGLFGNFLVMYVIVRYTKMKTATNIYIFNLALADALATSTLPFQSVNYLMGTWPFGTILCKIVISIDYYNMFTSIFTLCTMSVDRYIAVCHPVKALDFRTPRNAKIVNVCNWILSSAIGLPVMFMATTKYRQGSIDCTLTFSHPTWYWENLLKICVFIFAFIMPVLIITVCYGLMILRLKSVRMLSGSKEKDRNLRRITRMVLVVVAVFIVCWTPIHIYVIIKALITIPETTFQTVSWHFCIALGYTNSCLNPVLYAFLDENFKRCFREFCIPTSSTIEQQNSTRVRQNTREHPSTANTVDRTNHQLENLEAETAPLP
Where [10] appears, read: Mus musculus, sc, read-out: ED50.

Bounds are passed on as bounds.

Sequence of Mu-type opioid receptor (Rattus norvegicus) (P33535 whole entry): as above

With `C=CCN1CCC2(c3cccc(O)c3)CCCC[C@H]2C1` (single isomer, unassigned; (+)), the Displacement in [1] amounted to 2%; in experiment [2], 15%; in [3] it was 42%; in experiment [4], 16%.
With `CCCN1CCC2(c3cccc(O)c3)CCCC[C@H]2C1` (some centres not stated), in the experiment on Rattus norvegicus, the ED2sec came to 1.3 mg/kg. Moreover, the 50% effective dose (ED50) (as a rule, the midpoint of the dose-response relation) in the experiment on Mus musculus (setting [10]) came to 1.5 mg/kg.
Turning to `CCN1CCC2(c3cccc(O)c3)CCCC[C@H]2C1` (single isomer, unassigned; (+)), the Displacement came to 0% in experiment [5], 34% in experiment [6], 70% in [7] and 15% in [8].
As to `CCN1CCC2(c3cccc(O)c3)CCCC[C@H]2C1` (some centres not stated), in the experiment on Rattus norvegicus, the ED2sec is more than 100 mg/kg. The inhibitory constant (Ki) (usually a measure of affinity in units of concentration, obtained from inhibition or displacement) came out at 529 nM in experiment [9] and 29 nM at Mu-type opioid receptor. In addition, the ED50 with Mus musculus (setting [10]) was 18.2 mg/kg.
In the case of `C=CCN1CCC2(c3cccc(O)c3)CCCC[C@H]2C1` (some centres not stated), in the experiment on Rattus norvegicus, the ED2sec was 1.4 mg/kg. Further, the ED50 in the experiment with Mus musculus (setting [10]) was 1 mg/kg.
The compound `Oc1cccc(C23CCCC[C@H]2CN(CCc2ccccc2)CC3)c1` (some centres not stated) yielded an ED2sec with Rattus norvegicus of 0.08 mg/kg. Further, in the experiment with Mus musculus (setting [10]), the ED50 was 0.3 mg/kg.
On to `CCCN1CCC2(c3cccc(O)c3)CCCC[C@H]2C1` (single isomer, unassigned; (-)) [listing 1 of 2 here], for which the inhibition constant Ki on Mu-type opioid receptor was 473 nM.
In the experiment with Rattus norvegicus, `COc1cccc(C23CCCC[C@H]2CN(C)CC3)c1` (some centres not stated) gave an ED2sec of 3.3 mg/kg. In the experiment with Mus musculus (setting [10]), the ED50 was 1.2 mg/kg.
For the compound `CN1CCC2(c3cccc(O)c3)CCCC[C@H]2C1` (single isomer, unassigned; (-)), the ED2sec in the experiment on Rattus norvegicus was 1.6 mg/kg. The Ki in experiment [9] came to 433 nM; at Mu-type opioid receptor it was 8.9 nM. The ED50 in the experiment with Mus musculus amounted to 2.1 mg/kg.
For the compound `C=CCN1CC[C@]23c4c5ccc(O)c4O[C@H]2[C@@H](O)C=C[C@H]3[C@H]1C5` [NALORPHINE], in the experiment on Rattus norvegicus, the ED2sec is more than 100 mg/kg. For the same compound, the figures for the Ki (in [9]; at Mu-type opioid receptor) were 15 nM and 6.5 nM, respectively. Also, in the experiment on Mus musculus (setting [10]), the 50% effective dose (ED50) stood at 0.7 mg/kg.
The like results for `CC(C)=CCN1CC[C@]2(C)c3cc(O)ccc3C[C@H]1[C@H]2C` [(+)-PENTAZOCINE] were, in that order, 2.6 mg/kg, 75 nM, 6.9 nM and 2 mg/kg.
Regarding `Oc1cccc(C23CCCC[C@H]2CN(CC2CC2)CC3)c1` (single isomer, unassigned; (-)), in the experiment on Rattus norvegicus, the ED2sec is 3 mg/kg. Besides, the inhibition constant (Ki) is 2.5 nM in experiment [9] and 4.2 nM at Mu-type opioid receptor. For the same compound, the ED50 with Mus musculus stood at 2.2 mg/kg.
Consider `CN1CCC2(c3cccc(O)c3)CCCC[C@H]2C1` (stereo in doubt; 13), for which the ED2sec in the experiment on Rattus norvegicus worked out at 0.4 mg/kg. The median effective dose (ED50) in the experiment with Mus musculus was 0.5 mg/kg.
`CC(C)=CCN1CCC2(c3cccc(O)c3)CCCC[C@H]2C1` (some centres not stated) gave an ED2sec in the experiment on Rattus norvegicus of 1.5 mg/kg. Further, in the experiment with Mus musculus (setting [10]), the ED50 worked out at 1 mg/kg.
Take `Oc1cccc(C23CCCC[C@H]2CN(CC2CCC2)CC3)c1` (some centres not stated): the ED50 in the experiment with Mus musculus (setting [10]) amounted to 0.6 mg/kg.
In the case of `CN1CCC2(c3ccccc3)CCCC[C@H]2C1` (some centres not stated), in the experiment on Rattus norvegicus, the ED2sec was 8.8 mg/kg. The ED50 in the experiment on Mus musculus (setting [10]) stood at 3.5 mg/kg.
In turn, `CN1CCC2(c3cccc(O)c3)CCCC[C@H]2C1` (single isomer, unassigned; (+)) came in with an ED2sec with Rattus norvegicus of 0.3 mg/kg. The Ki in experiment [9] stood at 61 nM; at Mu-type opioid receptor, 0.96 nM. Further, the ED50 in the experiment on Mus musculus was 0.4 mg/kg.
`CN1CC[C@]23c4c5ccc(O)c4O[C@H]2[C@@H](O)C=C[C@H]3[C@H]1C5` [MORPHINE] had an ED2sec with Rattus norvegicus of 0.7 mg/kg. Further, in the experiment on Mus musculus (setting [10]), the ED50 was 0.9 mg/kg.
In turn, `Oc1cccc(C23CCCC[C@H]2CN(CC2CC2)CC3)c1` (single isomer, unassigned; (+)) [listing 1 of 2 here] showed an ED2sec with Rattus norvegicus of more than 50 mg/kg. Moreover, in the experiment on Mus musculus, the ED50 is more than 50 mg/kg.
On to `Oc1cccc(C23CCCC[C@H]2CN(CC2CC2)CC3)c1` (stereo in doubt; 29), for which the ED2sec in the experiment with Rattus norvegicus turned out to be 5.6 mg/kg. The 50% effective dose (ED50) in the experiment with Mus musculus amounted to 3.3 mg/kg.
With `Oc1cccc(C23CCCC[C@H]2CN(CCc2ccccc2)CC3)c1` (single isomer, unassigned; (-)), the Ki in experiment [9] came to 89 nM; at Mu-type opioid receptor, 0.23 nM.
For `Oc1cccc(C23CCCC[C@H]2CN(CC2CC2)CC3)c1` (single isomer, unassigned; (+)) [listing 2 of 2 here], the Displacement in experiment [2] turned out to be 4%; in experiment [5], 5%; in experiment [7] it was 35%; in [8], 32%.
In the case of `CCCN1CCC2(c3cccc(O)c3)CCCC[C@H]2C1` (single isomer, unassigned; (-)) [listing 2 of 2 here], the Displacement in experiment [5] stood at 12%; in experiment [8], 46%.
Consider `C[C@H]1[C@H]2Cc3ccc(O)cc3[C@]1(C)CCN2CC1CC1` [CYCLAZOCINE], for which the results for the inhibitory constant (Ki) (in experiment [9]; at Mu-type opioid receptor) were 1.3 nM and 1.2 nM, respectively. The 50% effective dose (ED50) in the experiment on Mus musculus (setting [10]) amounted to 0.07 mg/kg.
Turning to `Oc1cccc(C23CCCC[C@H]2CN(CCc2ccccc2)CC3)c1` (single isomer, unassigned; (+)), the Displacement was determined as 19% in [2], 8% in [5], 74% in [7] and 53% in experiment [8].
On to `CCCN1CCC2(c3cccc(O)c3)CCCC[C@H]2C1` (single isomer, unassigned; (+)), for which the Displacement in experiment [2] came out at 43%; in experiment [5], 4%; in experiment [7], 83%.

These data come from ChEMBL document CHEMBL1124288, “Synthesis and analgesic properties of N-substituted trans-4a-aryldecahydroisoquinolines” (J Med Chem, 1988).
